Assay results: ChEMBL document CHEMBL4651341, “The discovery of a novel series of compounds with single-dose efficacy against juvenile and adult Schistosoma species” (PLoS Negl Trop Dis, 2021)
Converted amounts (≈) assume the structure as drawn.

Key:
[1] = Mean AUC inf in Swiss albino male mice at 1 mg/kg per compound (administered iv in a mixture of 5 compounds to 3 mice) assessed by LCMS/MS.; assay type: ADME, organism-based; conditions: male, Swiss albino, mouse, in vivo
In short: (§1)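 Male Swiss albino mice (~30 g), 3 per experiment, mostly dosed as mixtures of 5 compounds iv via the lateral tail vein. Vehicle: 10% DMSO/90% 50 mM Na2HPO4 with 0.5% Tween-80. Blood sampled at 5, 15, 30 min and 1, 2, 4, 8, 24 h. Plasma stored at −20 °C and quantified by LC-MS after acetonitrile precipitation.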

Schistosoma mansoni [2] = assay: Concentration required to kill 50% of 21 day old worms 5 days after drug treatment.; assay type: functional, organism-based; conditions: Puerto Rican, 120 h
In short: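 Juvenile S. mansoni (Puerto Rican strain) were perfused from CD1 mice 3 weeks post-infection and washed. They were cultured 6–8 per well in 200 µL DMEM with 2 mM glutamine, penicillin/streptomycin and 10% FCS at 37 °C, 5% CO2. Viability of individual worms was scored on day 5 after dosing (120 h).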

[3] = Percentage of parent compound remaining after incubation for 90 minutes with cyropreserved mouse hepatocytes at a concentration of 1uM compound and […], determined by LCMS; assay type: ADME, tissue-based, Hepatocyte; conditions: cryopreserved mouse hepatocytes, read-out: Stability
In short: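 Compound was incubated at 1 µM final (2 µM working solution mixed 1:1 with hepatocyte suspension) in supplemented KHB pH 7.4. Conditions: 37 °C, 5% CO2, gentle mixing, duplicates. Reaction quenched with ice-cold acetonitrile containing standard; analysed by LC-MS/MS. % remaining = AUC at t / AUC at T0.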

[4] = Mean plasma concentration at 4h in Swiss albino male mice at […] per compound (administered orally in a mixture of 5 compounds to 3 mice) assessed by LCMS/MS.; assay type: ADME, organism-based; conditions: mouse, po
[5] = Mean time to peak plasma concentration in Swiss albino male mice at […] per compound (administered orally in a mixture of 5 compounds to 3 mice) assessed by LCMS/MS.; assay type: ADME, organism-based; conditions: mouse, po
[6] = Mean oral bioavailability in Swiss albino male mice at […] per compound (administered in a mixture of 5 compounds to 3 mice) assessed by LCMS/MS.; also: dose 2.5 mg/kg; assay type: ADME, organism-based; conditions: male, Swiss albino, mouse, in vivo, read-out: Bioavailability
[7] = Mean half-life in Swiss albino male mice at 1 mg/kg per compound (administered iv in a mixture of 5 compounds to 3 mice) assessed by LCMS/MS.; assay type: ADME, organism-based; conditions: mouse, in vivo
In short: (§2)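 Male Swiss albino mice (~30 g), 3 per experiment, mostly dosed as mixtures of 5 compounds iv via the lateral tail vein. Vehicle: 10% DMSO/90% 50 mM Na2HPO4 with 0.5% Tween-80. Plasma stored at −20 °C and quantified by LC-MS after acetonitrile precipitation.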

[8] = Mean observed clearance in Swiss albino male mice at 1 mg/kg per compound (administered iv in a mixture of 5 compounds to 3 mice) assessed by LCMS/MS.; assay type: ADME, organism-based; conditions: male, Swiss albino, mouse, in vivo, read-out: Clearance (converted); in short: as §1
Schistosoma mansoni [9] = assay: Concentration required to kill 50% of 42 day old worms 5 days after drug treatment.; assay type: functional, organism-based; conditions: Puerto Rican, 120 h
In short: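 Adult S. mansoni were perfused from CD1 mice 6 weeks post-infection and washed. They were cultured 3 pairs per well in 1 mL DMEM with 2 mM glutamine, penicillin/streptomycin and 10% FCS […] at 37 °C, 5% CO2. Viability of individual worms was scored on day 5 (120 h).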

[10] = Mean plasma concentration at 24h in Swiss albino male mice at […] per compound (administered orally in a mixture of 5 compounds to 3 mice) assessed by LCMS/MS.; assay type: ADME, organism-based; conditions: mouse, po
[11] = Mean volume of distribution at steady state in Swiss albino male mice at 1 mg/kg per compound (administered iv in a mixture of 5 compounds to 3 mice) assessed by LCMS/MS.; assay type: ADME, organism-based; conditions: mouse, in vivo, read-out: Volume; in short: as §2
[12] = Solubility at 25 degC of compound (diluted from DMSO) in PBS at pH 7.4 determined after 24h (1h sonication, 22h shaking, 1h sonication) by LCMS/MS; assay type: physicochemical
[13] = Concentration required to kill 50% HepG2 cells as detected by MTT staining; assay type: toxicity, cell-based; conditions: homo sapiens, read-out: TC50 (the source's name)

Row | SMILES | AUC(0-inf) [1] [ng·h/mL] | EC50 (Schistosoma mansoni [2]) [µM] | remaining at 1.5 h, 1 µM [3] [%] | concentration at 4 h [4] [ng/mL] | Tmax [5] [h] | bioavailability [6] [%] | half-life [7] [h] | clearance [8] [mL/min/kg] | EC50 (Schistosoma mansoni [9]) [µM] | concentration at 24 h [10] [ng/mL] | Vd [11] [L/kg] | solubility kinetic at 24 h [12] [µM] | CC50 [13] [µM]
1 | CC(C)c1nc2cnc(-c3ccc(F)c(C(F)(F)F)c3)cn2c1-c1ccc2[nH]ncc2c1 | 1440 | 0.174 | 41.3 | 371 | 0.667 | 81.8 | 7.99 | 5.83 | 0.185 | 60.5 | 3.16 |  | 
2 | Fc1c(-c2c(C(F)(F)F)nc3cnc(-c4ccnc(C(F)(F)F)c4)cn23)ccc2[nH]ncc12 |  | 0.138 | 76.5 |  |  |  |  |  | 0.117 |  |  | 2.95 (≈ 1.38 µg/mL) | 7
3 | CC1(c2nc3cnc(-c4ccc(F)c(C(F)(F)F)c4)cn3c2-c2c(F)cc(O)cc2F)CC1 | 528 | 0.0796 | 41.7 | 76 | 0.25 | 55.6 | 8.48 | 15.9 | 0.0563 | 7.01 | 9.19 | 32.8 (≈ 15.2 µg/mL) | 7.9
4 | CCc1nc2cnc(-c3ccc(F)c(C(F)(F)F)c3)cn2c1-c1c(F)cc(O)cc1F | 464 | 0.0514 | 36 | 50.3 | 0.25 | 47.7 | 10 | 18 | 0.0528 | 12.3 | 8.79 | 1.5 (≈ 0.656 µg/mL) | 8.3
5 | CC(C)c1nc2cnc(-c3cccc(C(F)(F)F)c3)cn2c1-c1c(F)cc(O)cc1F |  | 0.0937 | 30.2 |  |  |  |  |  | < 0.0455 |  |  | 0.951 (≈ 0.412 µg/mL) | 7.5
6 | Cc1nc2cnc(-c3ccc(F)c(C(F)(F)C(F)(F)F)c3)cn2c1-c1c(F)cc(O)cc1F |  | 0.0205 | 31.6 |  |  |  |  |  | 0.0195 |  |  | 2.43 (≈ 1.15 µg/mL) | 8.8
7 | Fc1c(-c2c(C(F)(F)F)nc3cnc(-c4cccc(C(F)(F)F)c4)cn23)ccc2[nH]ncc12 |  | 0.0415 | 69 |  |  |  |  |  | 0.0252 |  |  |  | 
8 | Fc1ccc(-c2cn3c(-c4ccc5[nH]ncc5c4)c(C(F)(F)F)nc3cn2)cc1C(F)(F)F | 2730 | 0.35 | 56.2 | 322 | 1.67 | 91.3 | 23.3 | 3.08 | 0.329 | 208 | 6.69 |  | 
9 | Oc1cc(F)c(-c2c(C3CC3)nc3cnc(-c4ccc(F)c(C(F)(F)C(F)(F)F)c4)cn23)c(F)c1 |  | 0.0239 | 54.3 |  |  |  |  |  | 0.0105 |  |  | 3.14 (≈ 1.57 µg/mL) | 9.4
10 | Oc1cc(F)c(-c2c(C3CCC3)nc3cnc(-c4ccc(F)c(C(F)(F)F)c4)cn23)c(F)c1 | 1060 | 0.0729 | 48.2 | 161 | 0.333 | 48.6 | 9.17 | 7.9 | 0.0586 | 21.7 | 4.74 | 51.6 (≈ 23.9 µg/mL) | 5.7
